# Tests used:
# Cricetinae gen. sp. [1] = assay: Cultures with minimal degree of squamous metaplasia at a concentration of 10e-10; format: functional, Cricetulus griseus
# Procedure, shortened: (§1)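 Tracheas from 29-31-day-old hamsters fed a vitamin A free diet; cultured in serum-free CMRL 1066 (insulin 1.0 μg/mL, hydrocortisone hemisuccinate 0.1 μg/mL, glutamine 2 mM, Garamycin 50 μg/mL), 50% O2/45% N2/5% CO2, rocked, 36 °C. Retinoid-free 3 days, then retinoid in DMSO (final 0.1%) for 7 days; medium and gas changed three times. Formalin-fixed day 10; squamous metaplasia graded: mild 2-10%, marked 10-40%, severe >40%.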
# Cricetinae gen. sp. [2] = assay: Cultures with severe degree of squamous metaplasia at a concentration of 10e-11; format: functional, Cricetulus griseus
# Procedure, shortened: (§2)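 Tracheas from 29-31-day-old hamsters kept on a vitamin A free diet, cultured in serum-free CMRL 1066 (insulin 1.0 μg/mL, hydrocortisone hemisuccinate 0.1 μg/mL, glutamine 2 mM, Garamycin 50 μg/mL), 50% O2/45% N2/5% CO2, rocked at 36 °C. Retinoid-free for 3 days, then retinoid in DMSO (0.1% final) for 7 days. Fixed in formalin; squamous metaplasia graded mild 2-10%, marked 10-40%, severe >40%.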
# HEp-2 [3] = assay: Viability of human epidermoid carcinoma cells (H.Ep-2) at a concentration 1 ug/mL; format: functional
# Procedure, shortened: (§3)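 Human epidermoid carcinoma H.Ep.-2 cells, clone-colony viability assay with retinoid at 1-40 μg/mL; incubated 37 °C for 12 days, stained, colonies counted. % of control = 100 × treated colonies/control colonies.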
# Cricetinae gen. sp. [4] = assay: Cultures with severe degree of squamous metaplasia at a concentration of 10e-9; format: functional, Cricetulus griseus; procedure, shortened: as §2
# Cricetinae gen. sp. [5] = assay: Cultures with no evidence of squamous metaplasia at a concentration of 10e-8 M; format: functional, Cricetulus griseus; procedure, shortened: as §1
# Cricetinae gen. sp. [6] = assay: Cultures with marked degree of squamous metaplasia at a concentration of 10e-8 M; format: functional, Cricetulus griseus; procedure, shortened: as §1
# Cricetinae gen. sp. [7] = assay: Cultures with mild degree of squamous metaplasia at a concentration of 10e-8 M; format: functional, Cricetulus griseus; procedure, shortened: as §1
# L1210 [8] = assay: Inhibition of proliferation of L1210 cells in culture at a concentration 20 ug/mL; format: functional, Mus musculus; set-up: scale not given: the % may be the effect or the level left
# Procedure, shortened: (§4)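 L1210 suspension of about 10⁵ cells treated with retinoid at 1-40 μg/mL, 37 °C for 48 h; cells counted at 0 and 48 h, three cultures averaged per concentration. % of control = 100 × (treated 48 h − 0 h count)/(control 48 h − 0 h count).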
# Cricetinae gen. sp. [9] = assay: Cultures with marked degree of squamous metaplasia at a concentration of 10e-10; format: functional, Cricetulus griseus; procedure, shortened: as §1
# Cricetinae gen. sp. [10] = assay: Cultures with no evidence of squamous metaplasia at a concentration of 10e-11; format: functional, Cricetulus griseus; procedure, shortened: as §1
# Cricetinae gen. sp. [11] = assay: Cultures with marked degree of squamous metaplasia at a concentration of 10e-9; format: functional, Cricetulus griseus; procedure, shortened: as §1
# Cricetinae gen. sp. [12] = assay: Reversal of keratinization in vitamin A deficient hamster trachea culture at a concentration of 10e-8 M; format: functional, Cricetulus griseus; details: read-out: ED50 (the source's name); procedure, shortened: as §2
# Cricetinae gen. sp. [13] = assay: Cultures with minimal degree of squamous metaplasia at a concentration of 10e-8 M; format: functional, Cricetulus griseus; procedure, shortened: as §1
# Cricetinae gen. sp. [14] = assay: Cultures with marked degree of squamous metaplasia at a concentration of 10e-11; format: functional, Cricetulus griseus; procedure, shortened: as §1
# Cricetinae gen. sp. [15] = assay: Cultures with mild degree of squamous metaplasia at a concentration of 10e-11; format: functional, Cricetulus griseus; procedure, shortened: as §1
# Cricetinae gen. sp. [16] = assay: Cultures with no evidence of squamous metaplasia at a concentration of 10e-9; format: functional, Cricetulus griseus; procedure, shortened: as §1
# Cricetinae gen. sp. [17] = assay: Cultures with mild degree of squamous metaplasia at a concentration of 10e-9; format: functional, Cricetulus griseus; procedure, shortened: as §1
# Cricetinae gen. sp. [18] = assay: Cultures with no evidence of squamous metaplasia at a concentration of 10e-10; format: functional, Cricetulus griseus; procedure, shortened: as §1
# HEp-2 [19] = assay: Viability of human epidermoid carcinoma cells (H.Ep-2) at a concentration 40 ug/mL; format: functional; procedure, shortened: as §3
# Cricetinae gen. sp. [20] = assay: Cultures with minimal degree of squamous metaplasia at a concentration of 10e-9; format: functional, Cricetulus griseus; procedure, shortened: as §1
# L1210 [21] = assay: Inhibition of proliferation of L1210 cells in culture at a concentration 1 ug/mL; format: functional, Mus musculus; set-up: scale not given: the % may be the effect or the level left; procedure, shortened: as §4
# Cricetinae gen. sp. [22] = assay: Cultures with mild degree of squamous metaplasia at a concentration of 10e-10; format: functional, Cricetulus griseus; procedure, shortened: as §1
# HEp-2 [23] = assay: Viability of human epidermoid carcinoma cells (H.Ep-2) at a concentration 10 ug/mL; format: functional; procedure, shortened: as §3
# Cricetinae gen. sp. [24] = assay: Cultures with severe degree of squamous metaplasia at a concentration of 10e-8 M; format: functional, Cricetulus griseus; procedure, shortened: as §2
# HEp-2 [25] = assay: Viability of human epidermoid carcinoma cells (H.Ep-2) at a concentration 20 ug/mL; format: functional; procedure, shortened: as §3
# Cricetinae gen. sp. [26] = assay: Cultures with minimal degree of squamous metaplasia at a concentration of 10e-11; format: functional, Cricetulus griseus; procedure, shortened: as §1
# Cricetinae gen. sp. [27] = assay: Cultures with severe degree of squamous metaplasia at a concentration of 10e-10; format: functional, Cricetulus griseus; procedure, shortened: as §1
# L1210 [28] = assay: Inhibition of proliferation of L1210 cells in culture at a concentration 10 ug/mL; format: functional, Mus musculus; set-up: scale not given: the % may be the effect or the level left; procedure, shortened: as §4
# Cricetinae gen. sp. [29] = assay: Cultures with no evidence of squamous metaplasia at a conc of 10e-9 M; format: functional, Cricetulus griseus; procedure, shortened: as §1
# Cricetinae gen. sp. [30] = assay: Cultures with marked degree of squamous metaplasia at a conc of 10e-10 M; format: functional, Cricetulus griseus; procedure, shortened: as §1
# Cricetinae gen. sp. [31] = assay: Cultures with mild degree of squamous metaplasia at a conc of 10e-8 M; format: functional, Cricetulus griseus; procedure, shortened: as §1
# Cricetinae gen. sp. [32] = assay: Cultures with marked degree of squamous metaplasia at a conc of 10e-8 M; format: functional, Cricetulus griseus; procedure, shortened: as §1
# Cricetinae gen. sp. [33] = assay: Cultures with severe degree of squamous metaplasia at a conc of 10e-9 M; format: functional, Cricetulus griseus; procedure, shortened: as §1
# Cricetinae gen. sp. [34] = assay: Cultures with minimal degree of squamous metaplasia at a conc of 10e-11 M; format: functional, Cricetulus griseus; procedure, shortened: as §1
# Cricetinae gen. sp. [35] = assay: Cultures with minimal degree of squamous metaplasia at a conc of 10e-10 M; format: functional, Cricetulus griseus; procedure, shortened: as §1
# Cricetinae gen. sp. [36] = assay: Cultures with marked degree of squamous metaplasia at a conc of 10e-9 M; format: functional, Cricetulus griseus; procedure, shortened: as §1
# Cricetinae gen. sp. [37] = assay: Cultures with minimal degree of squamous metaplasia at a conc of 10e-8 M; format: functional, Cricetulus griseus; procedure, shortened: as §1
# Cricetinae gen. sp. [38] = assay: Reversal of keratinization in vitamin A deficient hamster trachea culture at a conc of 10e-8 M; format: functional, Cricetulus griseus; details: read-out: ED50 (the source's name); procedure, shortened: as §2
# Cricetinae gen. sp. [39] = assay: Cultures with minimal degree of squamous metaplasia at a conc of 10e-9 M; format: functional, Cricetulus griseus; procedure, shortened: as §1
# Cricetinae gen. sp. [40] = assay: Cultures with severe degree of squamous metaplasia at a conc of 10e-8 M; format: functional, Cricetulus griseus; procedure, shortened: as §1
# Cricetinae gen. sp. [41] = assay: Cultures with severe degree of squamous metaplasia at a conc of 10e-10 M; format: functional, Cricetulus griseus; procedure, shortened: as §1
# Cricetinae gen. sp. [42] = assay: Cultures with no evidence of squamous metaplasia at a conc of 10e-11 M; format: functional, Cricetulus griseus; procedure, shortened: as §1
# Cricetinae gen. sp. [43] = assay: Cultures with mild degree of squamous metaplasia at a conc of 10e-10 M; format: functional, Cricetulus griseus; procedure, shortened: as §1
# Cricetinae gen. sp. [44] = assay: Cultures with severe degree of squamous metaplasia at a conc of 10e-11 M; format: functional, Cricetulus griseus; procedure, shortened: as §1
# Cricetinae gen. sp. [45] = assay: Cultures with no evidence of squamous metaplasia at a conc of 10e-10 M; format: functional, Cricetulus griseus; procedure, shortened: as §1
# Cricetinae gen. sp. [46] = assay: Cultures with marked degree of squamous metaplasia at a conc of 10e-11 M; format: functional; procedure, shortened: as §1
# Cricetinae gen. sp. [47] = assay: Cultures with no evidence of squamous metaplasia at a conc of 10e-8; format: functional, Cricetulus griseus; procedure, shortened: as §1
# Cricetinae gen. sp. [48] = assay: Cultures with mild degree of squamous metaplasia at a conc of 10e-11 M; format: functional, Cricetulus griseus; procedure, shortened: as §1
# Cricetinae gen. sp. [49] = assay: Cultures with mild degree of squamous metaplasia at a conc of 10e-9 M; format: functional, Cricetulus griseus; procedure, shortened: as §1
compound,measurement,setting,value
CC1=C(/C=C/C(C)=C/C=C/C(C)=C/C(=O)NC(CC(C)C)C(=O)O)C(C)(C)CCC1 (centres undefined),Culture,Cricetinae gen. sp. [1],0%
same,Culture,Cricetinae gen. sp. [2],14%
same,Control,HEp-2 [3],73%
same,Culture,Cricetinae gen. sp. [4],0%
same,Culture,Cricetinae gen. sp. [5],96%
same,Culture,Cricetinae gen. sp. [6],0%
same,Culture,Cricetinae gen. sp. [7],4%
same,Control,L1210 [8],20%
same,Culture,Cricetinae gen. sp. [9],32%
same,Culture,Cricetinae gen. sp. [10],14%
same,Culture,Cricetinae gen. sp. [11],9%
same,EC50,Cricetinae gen. sp. [12],0.1 nM
same,Culture,Cricetinae gen. sp. [13],0%
same,Culture,Cricetinae gen. sp. [14],58%
same,Culture,Cricetinae gen. sp. [15],14%
same,Culture,Cricetinae gen. sp. [16],87%
same,Culture,Cricetinae gen. sp. [17],4%
same,Culture,Cricetinae gen. sp. [18],48%
same,Control,HEp-2 [19],25%
same,Culture,Cricetinae gen. sp. [20],0%
same,Control,L1210 [21],95%
same,Culture,Cricetinae gen. sp. [22],16%
same,Control,HEp-2 [23],29%
same,Culture,Cricetinae gen. sp. [24],0%
same,Control,HEp-2 [25],14%
same,Culture,Cricetinae gen. sp. [26],0%
same,Culture,Cricetinae gen. sp. [27],4%
same,Control,L1210 [28],62%
CC1=C(/C=C/C(C)=C/C=C/C(C)=C/C(=O)NC(C)C(=O)O)C(C)(C)CCC1 (centres undefined),Culture,Cricetinae gen. sp. [29],72%
same,Culture,Cricetinae gen. sp. [30],58%
same,Culture,Cricetinae gen. sp. [31],0%
same,Culture,Cricetinae gen. sp. [32],0%
same,Culture,Cricetinae gen. sp. [33],14%
same,Culture,Cricetinae gen. sp. [34],0%
same,Culture,Cricetinae gen. sp. [35],0%
same,Culture,Cricetinae gen. sp. [36],0%
same,Culture,Cricetinae gen. sp. [37],0%
same,EC50,Cricetinae gen. sp. [38],0.4 nM
same,Culture,Cricetinae gen. sp. [39],0%
same,Culture,Cricetinae gen. sp. [40],0%
same,Culture,Cricetinae gen. sp. [41],14%
same,Culture,Cricetinae gen. sp. [42],0%
same,Culture,Cricetinae gen. sp. [43],14%
same,Culture,Cricetinae gen. sp. [44],14%
same,Culture,Cricetinae gen. sp. [45],14%
same,Culture,Cricetinae gen. sp. [46],57%
same,Culture,Cricetinae gen. sp. [47],100%
same,Culture,Cricetinae gen. sp. [48],29%
same,Culture,Cricetinae gen. sp. [49],14%
